Activity calls are given as the source filed them. The rule behind the calls is not given here.
What was measured:
[1] = biological target: Histone acetyltransferase KAT2B (Homo sapiens, UniProt Q92831); test: Displacement of biotinylated JQ1 from PCAF bromodomain (unknown origin) incubated for 20 mins by AlphaLISA assay
[2] = AUC (0 to infinity) in mouse at 30 mg/kg,po; assay type: ADME, organism-based; parameters: dose 30 mg/kg, route po; conditions: in vivo
[3] = Protein binding in human plasma; assay type: ADME, cell-free; conditions: read-out: PPB (converted)
[4] = Intrinsic clearance in human liver microsomes; assay type: ADME, Microsome; conditions: read-out: CLH
[5] = Tmax in dog at 2.5 mg/kg,po; assay type: ADME, organism-based, Canis lupus familiaris; conditions: in vivo
[6] = Apparent oral clearance in human patient with progression lymphoma at 300 mg,po QD consecutively for 14 days; assay type: ADME; conditions: in vivo, 336 h, time 14 day
Summary of the method: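 Phase I trial in patients with hematologic malignancies, oral dosing once daily with escalating cohorts; values are from the 300 mg dose on day 14. AUC0-24 was taken as exposure over 24 h. Apparent clearance was calculated as Dose/AUC0-24.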

[7] = Unbound Cmax in human patient with progression lymphoma at 300 mg,po QD consecutively for 14 days; assay type: ADME; conditions: in vivo, 336 h, time 14 day
Summary of the method: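 Oral dosing in patients with hematologic malignancies, cycles at escalating doses; 300 mg cohort sampled at day 14. Unbound Cmax = free fraction × Cmax.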

[8] = Cmax in mouse at 10 mg/kg,sc; assay type: ADME, organism-based; parameters: dose 10 mg/kg, route sc; conditions: in vivo
[9] = biological target: T1, ATPase family AAA domain-containing protein 2 (Homo sapiens, UniProt Q6PL18); test: Binding affinity to ATAD2 bromodomain (unknown origin) incubated for 60 mins by TR-FRET assay
T1 sequence (Q6PL18 whole entry): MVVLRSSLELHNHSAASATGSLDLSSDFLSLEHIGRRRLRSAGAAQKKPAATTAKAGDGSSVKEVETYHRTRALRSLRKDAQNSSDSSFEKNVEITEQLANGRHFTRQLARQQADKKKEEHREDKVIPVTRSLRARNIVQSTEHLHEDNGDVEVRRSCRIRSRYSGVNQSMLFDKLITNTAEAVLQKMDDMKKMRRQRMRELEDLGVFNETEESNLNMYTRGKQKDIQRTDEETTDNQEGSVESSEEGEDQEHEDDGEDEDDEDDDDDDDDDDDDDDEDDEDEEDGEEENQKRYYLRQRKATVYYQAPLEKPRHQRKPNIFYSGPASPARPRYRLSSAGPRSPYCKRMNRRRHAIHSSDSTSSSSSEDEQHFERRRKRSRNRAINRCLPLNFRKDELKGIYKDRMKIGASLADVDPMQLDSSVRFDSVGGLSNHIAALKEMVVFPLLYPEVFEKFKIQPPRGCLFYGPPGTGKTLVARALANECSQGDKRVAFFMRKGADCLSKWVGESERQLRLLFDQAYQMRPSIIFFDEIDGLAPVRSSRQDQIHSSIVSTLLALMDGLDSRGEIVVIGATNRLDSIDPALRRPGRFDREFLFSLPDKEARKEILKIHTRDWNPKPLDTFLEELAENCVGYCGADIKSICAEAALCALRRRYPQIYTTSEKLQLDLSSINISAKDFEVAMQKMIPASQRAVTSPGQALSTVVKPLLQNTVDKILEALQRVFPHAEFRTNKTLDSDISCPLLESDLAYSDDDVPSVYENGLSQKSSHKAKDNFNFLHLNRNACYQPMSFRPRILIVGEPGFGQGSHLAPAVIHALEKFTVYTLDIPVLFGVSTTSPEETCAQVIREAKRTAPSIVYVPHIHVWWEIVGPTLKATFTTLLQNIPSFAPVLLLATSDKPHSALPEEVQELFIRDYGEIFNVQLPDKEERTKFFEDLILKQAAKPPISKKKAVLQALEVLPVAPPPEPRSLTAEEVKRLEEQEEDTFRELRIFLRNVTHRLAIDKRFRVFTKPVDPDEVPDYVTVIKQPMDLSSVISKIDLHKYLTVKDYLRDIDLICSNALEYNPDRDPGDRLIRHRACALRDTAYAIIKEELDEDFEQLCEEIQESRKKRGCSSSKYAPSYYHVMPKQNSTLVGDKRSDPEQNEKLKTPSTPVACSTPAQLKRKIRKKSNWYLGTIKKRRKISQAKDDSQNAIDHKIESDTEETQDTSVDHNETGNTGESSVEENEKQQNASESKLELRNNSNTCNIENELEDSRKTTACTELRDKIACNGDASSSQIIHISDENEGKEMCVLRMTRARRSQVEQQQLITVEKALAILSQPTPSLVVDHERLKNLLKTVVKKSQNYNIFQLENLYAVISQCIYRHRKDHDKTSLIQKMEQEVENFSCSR

[10] = biological target: Bromodomain-containing protein 8 (Homo sapiens, UniProt Q9H0E9); test: Binding affinity to BRD8 bromodomain (unknown origin) incubated for 60 mins by TR-FRET assay
[11] = tested on: Cytochrome P450; test: Inhibition of CYP450 (unknown origin) at 10 uM; assay type: ADME, protein assay; conditions: human
Summary of the method: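 Cytochrome P450 activity tested with compound at 10 µM against a number of common isoforms; time-dependent inhibition also assessed.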

[12] = tested on: MV4-11; test: In vivo inhibition of BRD4 in human MV4-11 cells xenografted in BALB/c mouse assessed as reduction in cellular MYC mRNA expression level in tumor at 15 mg/kg,sc BID and measured at 4 hrs by PCR anlaysis; assay type: functional, organism-based
Summary of the method: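 Pharmacodynamic study in MV-4-11 AML mouse xenograft. Dosing was 15 mg/kg subcutaneous twice daily. At 4, 8 and 12 h after the second dose, MYC mRNA was measured against vehicle, and compound levels were measured in plasma and tumor. Free plasma concentration was estimated alongside total levels.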

[13] = tested on: MV4-11; test: Antitumor activity against human MV4-11 cells xenografted in BALB/c mouse assessed as tumor growth inhibition at 30 mg/kg,po QD for 28 days; assay type: functional; conditions: MV4-11, 672 h, time 28 day, read-out: TGI
Summary of the method: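 Single-agent efficacy in MV-4-11 AML mouse xenograft. Tumor volume (mm3) and percent body-weight change were tracked over the treatment days.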

[14] = tested on: MV4-11; test: Antitumor activity against human MV4-11 cells xenografted in BALB/c mouse assessed as modest tumor growth inhibition at 10 mg/kg,sc BID for 28 days; assay type: functional, organism-based; conditions: time 28.0 day
[15] = tested on: MV4-11; test: Antitumor activity against human MV4-11 cells xenografted in BALB/c mouse assessed as complete tumor growth inhibition at 10 mg/kg,sc BID in presence of doxorubicin at 2 mg/kg,iv BIW for 28 days; assay type: functional, organism-based; conditions: time 28.0 day
[16] = Toxicity in rat assessed as GI mucosal atrophy at 2 to 20 mg/kg,po QD consecutive for 14 days followed by 2 weeks recovery period; assay type: organism-based; conditions: in vivo, 336 h, dose 2-20 mg/kg, time 14 day
Summary of the method: (§1)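 Oral suspension given once daily for 14 consecutive days (rat 2, 6, 20 mg/kg; dog 2, 4, 6 mg/kg) in dose range-finding and GLP repeat-dose studies, GLP arms with an added 2-week recovery period; histopathology and clinical pathology findings recorded.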

[17] = Toxicity in rat assessed as degeneration of testicular seminiferous epithelium at 2 to 20 mg/kg,po QD consecutive for 14 days followed by 2 weeks recovery period; assay type: organism-based; conditions: in vivo, 336 h, dose 2-20 mg/kg, time 14 day; summary of the method: as §1
[18] = Toxicity in dog assessed as hypocellularity of bone marrow with associated anemia and thrombocytopenia at 2 to 6 mg/kg,po QD consecutive for 14 days followed by 2 weeks recovery period; assay type: organism-based, Canis lupus familiaris; conditions: in vivo, 336 h, dose 2-6 mg/kg, time 14 day; summary of the method: as §1

Sequence of Bromodomain-containing protein 8 (Q9H0E9 whole entry): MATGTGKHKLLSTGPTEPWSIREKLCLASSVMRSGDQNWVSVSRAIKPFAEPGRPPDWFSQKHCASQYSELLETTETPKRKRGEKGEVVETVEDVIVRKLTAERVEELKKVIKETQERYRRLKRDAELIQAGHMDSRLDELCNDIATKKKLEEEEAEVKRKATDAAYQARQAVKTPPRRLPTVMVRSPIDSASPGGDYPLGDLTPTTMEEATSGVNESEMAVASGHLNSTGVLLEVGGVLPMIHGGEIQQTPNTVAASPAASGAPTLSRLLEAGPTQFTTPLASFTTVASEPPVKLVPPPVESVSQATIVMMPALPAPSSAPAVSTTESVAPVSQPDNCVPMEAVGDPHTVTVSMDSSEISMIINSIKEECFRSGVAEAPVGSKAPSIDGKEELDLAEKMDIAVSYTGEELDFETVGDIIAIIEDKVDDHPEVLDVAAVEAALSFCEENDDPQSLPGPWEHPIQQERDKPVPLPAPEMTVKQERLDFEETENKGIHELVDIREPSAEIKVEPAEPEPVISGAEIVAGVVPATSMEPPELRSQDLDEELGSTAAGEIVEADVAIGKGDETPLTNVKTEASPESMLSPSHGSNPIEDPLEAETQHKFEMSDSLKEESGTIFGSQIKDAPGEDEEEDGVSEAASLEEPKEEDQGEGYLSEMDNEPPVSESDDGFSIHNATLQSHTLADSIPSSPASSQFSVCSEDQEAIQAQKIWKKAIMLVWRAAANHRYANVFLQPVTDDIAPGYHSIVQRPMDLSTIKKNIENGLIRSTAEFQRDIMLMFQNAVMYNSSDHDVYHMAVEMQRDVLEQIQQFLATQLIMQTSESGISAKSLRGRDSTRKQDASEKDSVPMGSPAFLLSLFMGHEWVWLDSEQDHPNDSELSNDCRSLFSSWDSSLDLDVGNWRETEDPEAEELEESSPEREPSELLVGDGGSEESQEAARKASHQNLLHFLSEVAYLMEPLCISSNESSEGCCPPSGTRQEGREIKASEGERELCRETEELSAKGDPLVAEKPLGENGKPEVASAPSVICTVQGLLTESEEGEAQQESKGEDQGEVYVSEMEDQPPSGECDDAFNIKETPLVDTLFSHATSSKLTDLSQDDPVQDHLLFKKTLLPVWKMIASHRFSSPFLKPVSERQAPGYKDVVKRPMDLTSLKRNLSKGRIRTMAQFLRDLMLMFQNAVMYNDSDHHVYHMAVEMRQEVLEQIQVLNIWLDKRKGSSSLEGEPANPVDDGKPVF
Sequence of Histone acetyltransferase KAT2B (Q92831 whole entry): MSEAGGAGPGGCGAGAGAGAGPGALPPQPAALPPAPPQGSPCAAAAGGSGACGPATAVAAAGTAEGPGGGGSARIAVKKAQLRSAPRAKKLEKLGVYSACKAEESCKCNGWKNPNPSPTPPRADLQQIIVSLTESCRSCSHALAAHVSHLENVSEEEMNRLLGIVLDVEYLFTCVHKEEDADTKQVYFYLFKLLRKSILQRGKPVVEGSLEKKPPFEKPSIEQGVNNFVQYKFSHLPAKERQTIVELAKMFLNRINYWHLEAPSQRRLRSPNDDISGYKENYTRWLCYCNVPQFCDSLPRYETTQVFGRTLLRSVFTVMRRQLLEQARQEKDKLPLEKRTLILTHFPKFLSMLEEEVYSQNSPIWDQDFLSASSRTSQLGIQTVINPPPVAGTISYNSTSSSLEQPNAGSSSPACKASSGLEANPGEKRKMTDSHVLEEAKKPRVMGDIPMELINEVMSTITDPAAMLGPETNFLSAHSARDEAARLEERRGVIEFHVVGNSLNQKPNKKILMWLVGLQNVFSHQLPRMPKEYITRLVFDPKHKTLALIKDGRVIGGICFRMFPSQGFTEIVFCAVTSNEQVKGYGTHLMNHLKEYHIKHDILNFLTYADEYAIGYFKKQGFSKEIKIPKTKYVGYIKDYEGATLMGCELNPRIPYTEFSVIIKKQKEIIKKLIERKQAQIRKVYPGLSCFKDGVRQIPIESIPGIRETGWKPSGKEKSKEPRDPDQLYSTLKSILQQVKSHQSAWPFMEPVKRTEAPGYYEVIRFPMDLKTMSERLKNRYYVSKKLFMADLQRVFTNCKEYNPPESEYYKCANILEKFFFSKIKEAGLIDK

In the case of `Cc1noc2c1-c1ccccc1C(c1ccc(Cl)cc1)=N[C@H]2CC(N)=O` [PELABRESIB], the IC50 [1] is reported as > 20 µM, the AUC(0-inf) [2] is reported as 101 µM·h and the fraction unbound [3] is reported as 0.05. It also gave a predicted hepatic clearance [4] of 10 mL/min/kg, a Tmax [5] of 1.3 h and a CL/F [6] of 21 L/h. For the same compound, the fCmax [7] was 0.3 µM, the Cmax [8] was 8.4 µM and the IC50 [9] was > 80 µM. The IC50 [10] was > 15 µM, the “inhibition (INH)” value [11] was “Not Active” and the inhibition [12] was “Active”. The inhibition in vivo at 30 mg/kg [13] was 41%, the Activity [14] was “Active” and the Activity [15] was “Active”. The Activity [16] was “Toxic”, the Activity [17] was “Toxic” and the Activity [18] was “Toxic”.

— ChEMBL document CHEMBL5252513, “Identification of a Benzoisoxazoloazepine Inhibitor (CPI-0610) of the Bromodomain and Extra-Terminal (BET) Family as a Candidate for Human Clinical Trials” (J Med Chem, 2016)
